Variants at the floor of the assay were thinned out.
B1: tRNA (parent)
chain: GUUCCGUUGGCGUAAUGGUAACGCGUCUCCCUCCUAAGGAGAAGACUGCGGGUUCGAGUCCCGUACGGAACG

Variants of: B1
Assay: yeast fitness relative to wild type (ratio to wild type); higher = fitter; tRNA-Arg(CCU), competitive growth, 37 C, YPD
Summary of the method: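 Genotype frequency changes were the basis for Darwinian fitness relative to wild type. The frequencies came from 100-nucleotide paired-end sequencing of gene amplicons from the start population and each end population of pooled yeast strains with tRNA-Arg(CCU) gene variants at the native locus. Competition ran in YPD at 37°C for 24 hours in six replicates, genotypes needed ≥ 100 starting reads, and estimates < 0.5 were set to 0.5.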

Variant	yeast fitness
A21U C24G C62G C66U	≤ 0.5
A21C C46G A65U	0.658
A21U C29A C30U C62G U64A	≤ 0.5
A21U A45U G50C U64G	≤ 0.5
A21C G67C	0.654
A21C C34A G38A A45U	0.546
A21U A36C C60G A65C	0.575
A21C C29U C31G A43U	0.612
A21G C49U A65C	0.747
A21G A45G C46G A70U	≤ 0.5
A21C C29A G52C G68A	0.664
A21G G23C C31U C34G A43G A45C A57U	0.574
A21G C22U G63A	0.572
A21C C61G	0.585
A21C C30U U32G U53C G67A	≤ 0.5
A21C G25C U26G	0.59
A21G C55U	0.704
A21C G56A	0.946
A21G G67U A69C	0.528
A21G C22A C49A G56C	≤ 0.5
A21G G39A	0.809
A21U A40U A45U	0.625
A21C C34G A36G C46A	0.586
A21C C33U C61A G68C	≤ 0.5

Variant	yeast fitness
A21G A57G C66G	0.599
A21C C27U C46G G48A C62G G68C	≤ 0.5
A21G C24U G51C	≤ 0.5
A21U C30U A65G C66G	0.638
A21G C49U G63A	0.804
A21G A42G A65C G67A	≤ 0.5
A21G G41A C60U	0.574
A21G C27U C61G A65U	≤ 0.5
A21C C62U G68C	0.601
A21U A42G C55U A70C	0.603
A21C C46U	0.909
A21U C27A G50C G52C	≤ 0.5
A21C C30G C66A	0.572
A21G C22G G25A G63A	≤ 0.5
A21C C30U A45G	≤ 0.5
A21G C49U U53C C61G	≤ 0.5
A21U C22U G51C G52A U59G	≤ 0.5
A21G C61U A70U	0.776
A21G C61U A70G	0.761
A21C G44C	0.627
A21G G56C A65G	0.583
A21U A43U C49G	≤ 0.5
A21U C22G C55A G56C G67C	≤ 0.5
A21C C31G C62U A69G	≤ 0.5

Variant	yeast fitness
A21G C22A G25A C46U U54A	≤ 0.5
A21U A36C G38C G58C A69C	≤ 0.5
A21C C31A C33G A45G G48A A65U	≤ 0.5
A21U C30A A70G	0.756
A21C C29G G51A	0.529
A21G U53A U54C C61G	0.718
A21G G25A	1.12
A21G A65G	1.01
A21G A36U	0.583
A21G C33G C34G U47A G50A	≤ 0.5
A21U C22U U26C	≤ 0.5
A21C C29U A43G C66U	≤ 0.5
A21G U64A	0.877
A21C C27U C33U	0.544
A21G C31U	0.872
A21U A36G A43U	0.729
A21G C62G	1.02
A21U C31A G39C C62G	≤ 0.5
A21U C31G A42G U53A G68A	≤ 0.5
A21G G23C C31U C34G A43G A45C G67C	≤ 0.5
A21G C29A A69C	≤ 0.5
A21G G23A C31U G63C U64A C66G	≤ 0.5
A21C C61G C62G	≤ 0.5
A21G C24G C31A G44A	0.571

Variant	yeast fitness
A21G U47A G68A	0.685
A21C C27U C61G	0.534
A21U C31G A45C	≤ 0.5
A21U C27U G44A	≤ 0.5
A21U A36G C55A G67C	≤ 0.5
A21U A36G	0.804
A21U A36C	≤ 0.5
A21G C22U A57G	0.614
A21U A57U	0.61
A21U C22A C29G C55A U59C	0.647
A21C C31U	0.733
A21C C31A	0.725
A21G G48C	1.01
A21G G48A	0.92
A21C G23U G48C	≤ 0.5
A21G A70C	0.993
A21C C34G A36G C46A C66A A70G	≤ 0.5
A21G U53A A57U A65U	0.52
A21C U32A U35C	≤ 0.5
A21U A43C C62U A65U	≤ 0.5
A21C C29U C31G A43U A65U	0.593
A21U A40U	0.728
A21C G68C A69U	≤ 0.5
A21G U53A	0.651

Variant	yeast fitness
A21G C34U A65C	≤ 0.5
A21G A37C A57C	≤ 0.5
A21G A42U G56A C61U	≤ 0.5
A21C C62G	0.723
A21C C62A	0.788
A21C C62U	0.798
A21C C31A C33G A45G G48A	0.579
A21G G44A A69C	≤ 0.5
A21G C46G	0.987
A21G G48C C66U G67C A70G	≤ 0.5
A21U A45G C49A	≤ 0.5
A21U A65C	0.793
A21G C24G A37U	0.573
A21C C31A C46A U54C	≤ 0.5
A21U C22A G38C U54G C60A	0.846
A21G G41A	0.995
A21U A69C	0.827
A21C G25A C30A A37U C66A	≤ 0.5
A21C C27U C33A A37C	0.554
A21G C34A	0.646
A21U C30G G48A	≤ 0.5
A21U C22U C30G U59G A65U	≤ 0.5
A21G U26A C34U G50C C62U	≤ 0.5
A21G U32C G51C C61A	0.508

Variant	yeast fitness
A21C G58C A65U	0.521
A21C U32C	0.864
A21U C24U A57U A65C A69C	≤ 0.5
A21U C27G A36U G39C	≤ 0.5
A21G C22A G56A A65C	0.528
A21U A42G C49U	≤ 0.5
A21U A37G G50C G56C	≤ 0.5
A21G C33G A40G	0.562
A21G C22U A37U A45G C46G C55A	≤ 0.5
A21U A57U C60A G68C	≤ 0.5
A21G A43C C60A	≤ 0.5
A21G A42G A45G	0.989
A21U C27G C33G A69U	≤ 0.5
A21U A40G A57U C60G G68C	≤ 0.5
A21U A36U A65G	0.589
A21G C30A	1
A21G A42C A43U G56C C66U	0.598
A21G C22G C49U G51A	0.603
A21G C49A C62U	0.544
A21G C27U A69C	0.781
A21C U26A A40U	0.534
A21G G25C C27G A42C G68C	≤ 0.5
A21G U32C C34G	≤ 0.5
A21G A57C	0.709

Variant	yeast fitness
A21C C29U A57C	0.558
A21G U26C A40U C49U	≤ 0.5
A21U C30U C46U A69U	≤ 0.5
A21U A45U	0.676
A21G A36U U53A	0.58
A21G G58C U59C G63A	0.701
A21U A36G C49A G63A	≤ 0.5
A21U C22G A69U	0.613
A21G G38C	0.674
A21C U26G A65G A69C	≤ 0.5
A21G C49A U54C A65G	≤ 0.5
A21C C62G A65C	≤ 0.5
A21C U28G A43C G52C	≤ 0.5
A21U C27G C30G	≤ 0.5
A21C C61A G68A	0.515
A21U C30A U32A U35G G67A	≤ 0.5
A21U C24A A45U	≤ 0.5
A21G C30A C31U A57G A65U A69U	≤ 0.5
A21U C30U A40C U59C C62U G67U	0.554
A21G G39C A69C	0.536
A21G C60A	0.577
A21G C60U	0.713
A21U C29G G63A	0.618

Source: the RNAGym collection of RNA variant scans (doi:10.1126/science.aae0568)
